# KCNQ1 act: potentiates or activates the human KCNQ1 potassium channel | P51787 | CHO-K1 KCNQ1, thallium flux FluxOR fluorescence; stronger effect = higher value | B-score at 10 µM | 310,000 compounds, 0.35% hits;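 active = fluorescence ratio B-score, a plate-corrected score, at least three library SD, with initial intensity B-score within 5 SD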
#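 assay system = CHO-K1 cells stably expressing KCNQ1 | medium = assay buffer, equal DMSO in all wells | timing = 37 °C overnight plating, 90-min dark dye load, 20-min compound pretreatment | measured by = kinetic FluxOR thallium fluorescence, 10-s 1-Hz baseline, 110-s post-stimulus read | measure = fluorescence change relative to baseline, converted to B score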
# KCNK3 block: human KCNK3 channel inhibition, primary screen; O14649; B-score at 10 µM; 340,000 compounds, 0.84% hits; CHO-KCNK3 thallium flux, FluxOR fluorescence; stronger effect = lower value;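 active = B-score under library mean minus 4 SD, starting fluorescence ratio at most library mean plus 5 SD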;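 note: more negative B-score means stronger inhibition of thallium flux through KCNK3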
# KCNK9 block: blocks the human KCNK9 two-pore domain potassium channel; Q9NPC2; HEK293 KCNK9, FluxOR thallium flux fluorescence; stronger effect = lower value; B-score at 10 µM; 310,000 compounds, 1.2% hits;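 active = ratio B-score over 3 SD below the library mean, with starting fluorescence within 5 SD of its mean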;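 note: negative B-score means less thallium flux so channel inhibition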
# hERG protect: shields human hERG channel from block by proarrhythmic agents | 310,000 compounds, 0.51% hits | activation (rescue from dofetilide block), less the hit threshold, % at 10 µM | CHO-hERG, FluxOR thallium flux, dofetilide IC70 present | AID 1511 | Q12809;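 active = activation above the mean of controls blocked by dofetilide plus 5 SD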;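 note: thallium influx through hERG after potassium depolarization seen as dye fluorescence rise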
# Target sequence (Q12809 whole entry, looked up): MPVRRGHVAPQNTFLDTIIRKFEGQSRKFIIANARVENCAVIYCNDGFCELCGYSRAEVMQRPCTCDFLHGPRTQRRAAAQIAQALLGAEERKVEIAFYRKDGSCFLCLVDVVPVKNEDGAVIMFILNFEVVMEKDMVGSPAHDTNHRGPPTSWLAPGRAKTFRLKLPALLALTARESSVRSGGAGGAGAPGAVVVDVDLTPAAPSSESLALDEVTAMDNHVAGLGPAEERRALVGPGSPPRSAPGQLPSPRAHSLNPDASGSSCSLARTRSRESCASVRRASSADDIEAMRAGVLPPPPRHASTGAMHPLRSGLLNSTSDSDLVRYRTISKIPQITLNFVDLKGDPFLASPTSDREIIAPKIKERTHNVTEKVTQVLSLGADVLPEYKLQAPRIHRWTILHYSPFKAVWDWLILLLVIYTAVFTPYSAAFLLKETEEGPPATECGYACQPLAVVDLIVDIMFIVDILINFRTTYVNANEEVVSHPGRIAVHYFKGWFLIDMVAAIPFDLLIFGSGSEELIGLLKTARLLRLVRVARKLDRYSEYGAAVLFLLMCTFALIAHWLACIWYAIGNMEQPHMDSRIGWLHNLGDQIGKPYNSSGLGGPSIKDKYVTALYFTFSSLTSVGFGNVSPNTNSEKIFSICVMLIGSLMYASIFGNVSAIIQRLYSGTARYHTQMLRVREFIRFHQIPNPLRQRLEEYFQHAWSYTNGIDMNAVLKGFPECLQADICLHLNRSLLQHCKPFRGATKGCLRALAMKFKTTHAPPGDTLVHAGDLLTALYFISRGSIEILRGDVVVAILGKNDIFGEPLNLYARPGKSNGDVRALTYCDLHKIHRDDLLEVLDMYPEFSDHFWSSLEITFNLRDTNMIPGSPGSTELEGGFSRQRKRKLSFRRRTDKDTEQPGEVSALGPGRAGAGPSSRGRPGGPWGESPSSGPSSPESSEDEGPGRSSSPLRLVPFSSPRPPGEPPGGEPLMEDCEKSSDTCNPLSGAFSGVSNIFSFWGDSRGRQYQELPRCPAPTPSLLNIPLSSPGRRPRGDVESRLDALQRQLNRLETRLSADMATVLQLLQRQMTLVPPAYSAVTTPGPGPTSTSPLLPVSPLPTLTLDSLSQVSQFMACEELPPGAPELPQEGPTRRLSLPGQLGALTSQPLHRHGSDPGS
# Kir21 inh: blocks the mouse Kir2.1 inward-rectifier potassium channel | HEK293-Kir2.1, FluxOR thallium flux fluorescence; stronger effect = lower value | B-score at 10 µM | 310,000 compounds, 0.85% hits;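 active = fluorescence ratio B-score at or below minus 3 SD of library scores, with starting-brightness B-score within 2 SD, cut at about -4.2 in these data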;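 note: channel flux triggered by added potassium and thallium sulfate stimulus; B-score of peak minus minimum fluorescence over baseline after thallium stimulus; more negative B-score means stronger Kir2.1 block with less thallium influx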
# KCNQ1 block: human KCNQ1 channel inhibition; P51787; CHO-K1 KCNQ1, FluxOR thallium flux fluorescence; stronger effect = higher value; B-score at 10 µM; 310,000 compounds, 1.3% hits; AID 2642;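 active = compounds whose thallium flux B-score, printed positive for inhibition, exceeds three library SD while starting fluorescence stays within three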;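 note: channel opened by potassium depolarization with thallium stimulus after 20 min compound exposure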
# Numbers without * were called inactive; i = inactive; · = not tested or not shown. Compounds with a hit are over-represented: about 3.8% of the library has one in this group of screens.
SMILES,KCNQ1 act,KCNK3 block,KCNK9 block,hERG protect,Kir21 inh,KCNQ1 block
CCCCCCc1cc2cc(C(=O)OCC)c(=O)oc2cc1O,i,i,i,-3.8,-0.25,8*
Cc1cc(C)cc(NC(=S)NC2CC3CCC(C2)N3Cc2ccco2)c1 (configuration not stated),i,i,i,-12.3,-1.12,i
C=CCn1c(=O)c2ccccc2n2c(SCC(=O)NC)nnc12,i,i,i,-3.6,-0.08,i
Cc1cc(C)cc(NC(=O)CSc2nc(=O)n(CCCN3CCOCC3)c3c2CCCC3)c1,i,i,i,-16.0,-1.73,i
Cc1cc(Cl)ccc1OCC(=O)NNC(=O)C1CCN(c2ncnc3sc(C)c(C)c23)CC1,·,-9.86*,·,·,·,·
Cc1c(/C=N/Nc2nc3ccccc3[nH]2)c2ccccc2n1C,i,i,i,-16.6,-2.41,7*
CC1=NN(c2ccccc2)C(=O)/C1=C\c1c(C)[nH]n(-c2ccccc2)c1=O,i,i,i,-9.8,1.64,i
CC(C)(C)c1cnnn1-c1ccc(NC(=O)c2ccc(Br)o2)cc1,i,i,-7.07*,-9.1,-0.69,i
OC(COC(c1ccccc1)c1ccccc1)CN1CCCCC1 (configuration not stated),i,i,i,6.4*,-1.94,i
CCc1c(C(=O)NN2C(=O)C3CCCCC3C2=O)csc1C (configuration not stated),i,i,i,-2.6,1.26,i
CCOC(=O)CNC(=O)CN1CCCN(S(=O)(=O)c2ccc(Br)s2)CC1,·,i,·,·,·,·
O=C(NCCc1ccccc1F)C1CCC(=O)N(Cc2ccc(Cl)cc2)C1 (configuration not stated),i,i,i,-12.6,-1.43,i
CCC1=NN2C(=N)/C(=C\c3cccn3-c3ccc(C)c(C)c3)C(=O)N=C2S1,i,i,i,-13.5,3.06,i
CC(C)COc1ccc(-c2nn(-c3ccccc3)cc2C(=O)Nc2nccs2)cc1,9*,i,i,14.2*,-0.85,i
O=C(CSCc1ccc([N+](=O)[O-])cc1)NC1CC1,i,i,i,-5.3,-0.08,i
CCCn1c(=O)c(C(=O)Nc2ncccc2C)c(O)c2ccccc21,i,i,i,-5.8,0.15,i
CC(=O)Oc1ccc(C(=O)NCc2ccc3c(c2)OCO3)cc1,i,i,i,-11.2,0.8,i
CCOC(=O)Cc1csc(NC(=O)COc2ccc(N(C)S(=O)(=O)c3ccc(C)cc3)cc2)n1,i,i,-6.75*,-13.9,-1.09,i
Cc1nnc(SCc2ccc(F)cc2)n1NC/C=C/c1ccccc1,i,i,i,-10.8,-5.06*,i
CC(C)c1ccc(/C=N/n2c(COc3ccccc3)n[nH]c2=S)cc1,16*,i,i,-2.2,1.19,i
COc1ccc(OC)c(S(=O)(=O)Nc2ccc(O)c3ccccc23)c1,i,i,i,11.3*,1.16,i
COc1ccc(Cc2c(N)nc(C)nc2N)cc1,i,i,i,-14.3,0.18,i
CN(C)CCCN(C(=O)c1ccc(Br)s1)c1nc2cc3c(cc2s1)OCCO3,i,i,i,-18.8,-7.83*,i
COCc1cc(C)nc(SCC(=O)c2ccc(O)c(O)c2)c1C#N,i,i,i,5.7*,0.15,i
COc1ccc(Cl)cc1Nc1nc(-c2sc(NC(=O)C(C)(C)C)nc2C)cs1,i,i,i,-5.3,0.79,i
SMILES,KCNQ1 act,KCNK3 block,KCNK9 block,hERG protect,Kir21 inh,KCNQ1 block
O=C(Nc1ccccc1[N+](=O)[O-])c1cccc(N2C(=O)CCC2=O)c1,i,i,i,-2.6,-0.07,i
Cc1ccc(-c2nn(CC(=O)N3CCOCC3)c(=O)c3ccccc23)cc1S(=O)(=O)N(C)C,i,i,i,-11.0,0.64,i
Cc1ccccc1CS(=O)(=O)c1nnc([C@H](Cc2ccccc2)NC(=O)OC(C)(C)C)o1,12*,i,i,-15.5,-3.9,i
FC(F)(F)Oc1ccc(NC(=S)Nc2ccc(OC(F)(F)F)cc2)cc1,i,i,i,-17.6,1.41,10*
C/C=C/c1ccc(OCC(=O)OCc2csc(CC(=O)Nc3ccccc3C)n2)c(OC)c1,i,i,i,-10.9,2.61,i
Oc1ccccc1CN1CCCN(Cc2ccccc2O)C1,i,i,i,5.0*,-3.71,i
Cc1ccc(-c2nn(-c3ccccc3)cc2CSC(=N)N)cc1,i,i,i,-13.8,-5.77*,i
O=C(C1CC1)N1CCC(C(O)(c2ccccc2)c2ccccc2)CC1,i,i,i,-16.7,-0.06,i
CN(c1cccc(NC(=O)CN(c2cccc(Cl)c2)S(=O)(=O)c2ccc(Cl)cc2)c1)S(C)(=O)=O,i,i,-7.35*,-3.0,-1.7,i
COc1ccc(N=Cc2nc(-c3ccccc3)oc2OC(=O)c2ccccc2)cc1,i,i,i,-2.5,0.06,i
O=C(CC(=O)c1cc(Cl)ccc1O)c1ccccc1,18*,i,i,-3.3,-1,i
COc1ccccc1CNC(c1ccccc1)c1ccccc1,i,i,i,-13.3,-2.82,i
COc1ccc(CCNCc2cc(C)n(-c3ccc(OC)cc3)c2C)cc1,i,i,i,-11.7,-4.75*,i
CSc1nc(C)cc(OCC(=O)N/N=C/c2ccccc2O)n1,i,i,i,-7.3,-0.18,i
N#CC(C#N)=C1C=CC=CN1/C(=C\c1ccco1)C(=O)c1ccc(Br)cc1,·,i,·,·,·,·
COCCOC(=O)C1=C(C)NC(=O)NC1c1cn(-c2ccccc2)nc1-c1cccs1 (configuration not stated),i,i,i,-12.6,-2.85,i
Cc1ccc2cc(/C=C(\C#N)C(N)=O)c(N3CCCCC3)nc2c1,i,i,i,-6.3,-0.45,i
COc1ccc(/C=C/C(=O)N2CCCc3ccccc32)c(OC)c1,i,i,i,-10.8,2.11,i
C=CCNc1nc(N2CCCCC2)c(C#N)c2c1CN(Cc1ccccc1)CC2,i,-11.3*,i,-18.6,-1.16,i
CCOC(=O)C1CCN(S(=O)(=O)c2c(Cl)ccc3nonc23)CC1,9*,i,i,-18.6,-1.14,i
COc1ccc(S(=O)(=O)N(C)C)cc1NCC(=O)Nc1cccc2ccccc12,i,i,-7.37*,-14.5,-1.68,i
